Test results reported in PubChem BioAssay AID624083 (The Scripps Research Institute Molecular Screening Center, 2012).

Molecular target: VIM-2 metallo-beta-lactamase (Pseudomonas aeruginosa)
Assay: inhibition constants against purified VIM-2 enzyme – biochemical, absorbance, probe candidates and analogs, late-stage follow-up (AID 624083)
Settings: recombinant VIM-2, nitrocefin hydrolysis absorbance 495 nm
In short: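 System: VIM-2 enzyme | Quantity: VIM-2 at 0.1 nM final | Medium: HEPES buffer, pH 7.1, with zinc and Brij | Reagent: Nitrocefin substrate at varied concentrations | Compound dosing: Varied inhibitor concentrations | Timing: Enzyme reaction at room temperature | Signal: Absorbance at 495 nm tracking nitrocefin turnover over time | Read-out: Ki from mixed-inhibition regression | Repeats: Duplicates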

Compound | Ki
CN1CCN(NC(=O)CN2C(=O)/C(=C/c3c(Cl)ccc(Cl)c3Cl)SC2=S)CC1 | 183 nM
CN1CCN(NC(=O)CN2C(=O)/C(=C/c3c(Cl)cccc3Cl)SC2=S)CC1 | 1780 nM
